Measurements published in ChEMBL document CHEMBL2375213, “Synthesis and anticancer activity of novel spiro-isoxazoline and spiro-isoxazolidine derivatives of α-santonin” (Eur J Med Chem, 2013).

What was measured:
[1] = system: PC-3; experiment: Antiproliferative activity against human PC3 cells after 48 hrs by sulforhodamine B assay; type: functional, cell-based; settings: PC-3, 48 h
[2] = system: MCF7; experiment: Antiproliferative activity against human MCF7 cells after 48 hrs by sulforhodamine B assay; type: functional, cell-based; settings: MCF7, 48 h
[3] = system: A549; experiment: Antiproliferative activity against human A549 cells after 48 hrs by sulforhodamine B assay; type: functional, cell-based; settings: A549, 48 h
[4] = system: HEp-2; experiment: Antiproliferative activity against human Hep2 cells after 48 hrs by sulforhodamine B assay; type: functional, cell-based; settings: HEp-2, 48 h
[5] = system: THP-1; experiment: Antiproliferative activity against human THP1 cells after 48 hrs by sulforhodamine B assay; type: functional, cell-based; settings: THP-1, 48 h
[6] = system: HCT-116; experiment: Antiproliferative activity against human HCT116 cells after 48 hrs by sulforhodamine B assay; type: functional, cell-based; settings: HCT-116, 48 h
[7] = system: PC-3; experiment: Cell cycle arrest in human PC3 cells assessed as accumulation at M phase at 5 uM after 24 hrs by propidium iodide staining-based FACS flow cytometric analysis (reference value: 3%); type: functional
Procedure, shortened: (§1)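 PC-3 cells (1×10^6/well) exposed 24 h to test agent at 1, 5 or 10 μM. Cells washed twice in ice-cold PBS, fixed in 70% ethanol for 30 min, then treated with RNase A (0.1 mg/mL, 37 °C, 30 min). Propidium iodide staining 30 min on ice in the dark. DNA content read by flow cytometry with 488 nm excitation and doublet discrimination, 10,000 events.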

[8] = system: PC-3; experiment: Cell cycle arrest in human PC3 cells assessed as accumulation at S phase at 5 uM after 24 hrs by propidium iodide staining-based FACS flow cytometric analysis (reference value: 8.5%); type: functional; procedure, shortened: as §1
[9] = system: PC-3; experiment: Cell cycle arrest in human PC3 cells assessed as accumulation at G0/G1 phase at 5 uM after 24 hrs by propidium iodide staining-based FACS flow cytometric analysis (reference value: 68.2%); type: functional; procedure, shortened: as §1
[10] = system: PC-3; experiment: Cell cycle arrest in human PC3 cells assessed as accumulation at subG1 phase at 5 uM after 24 hrs by propidium iodide staining-based FACS flow cytometric analysis (reference value: 13.1%); type: functional; procedure, shortened: as §1

Row | SMILES | IC50 [1] [µM] | IC50 [2] [µM] | IC50 [3] [µM] | IC50 [4] [µM] | IC50 [5] [µM] | IC50 [6] [µM] | Activity [7] [%] | Activity [8] [%] | Activity [9] [%] | Activity [10] [%]
1 | CC1=C2[C@H]3OC(=O)C4(C[C@@H](c5cccc6ccccc56)N(c5ccccc5)O4)[C@@H]3CC[C@@]2(C)C=CC1=O (some centres undefined) | 0.7 | 82 | 3.3 | 100 | 59 | 100 | – | – | – | –
2 | CC1=C2[C@H]3OC(=O)C4(C[C@@H](c5ccc([N+](=O)[O-])cc5)N(c5ccccc5)O4)[C@@H]3CC[C@@]2(C)C=CC1=O (single isomer, unassigned) | 0.6 | 0.9 | 66 | 100 | 0.1 | 100 | – | – | – | –
3 | CO[C@@]12[C@H](COC(N)=O)C3=C(C(=O)C(C)=C(N)C3=O)N1C[C@@H]1N[C@@H]12 [MITOMYCIN] | – | – | – | – | – | 0.5 | – | – | – | –
4 | CC1=C2[C@H]3OC(=O)C4(C[C@H](c5ccc(F)c(Br)c5)N(c5ccccc5)O4)[C@@H]3CC[C@@]2(C)C=CC1=O (some centres undefined) | 0.9 | 0.2 | 19 | 3.7 | 2.3 | 100 | – | – | – | –
5 | CC1=C2[C@H]3OC(=O)C4(CC(c5c6ccccc6cc6ccccc56)=NO4)[C@@H]3CC[C@@]2(C)C=CC1=O (some centres undefined) | 0.3 | 0.2 | 45 | 50 | 0.8 | 45 | – | – | – | –
6 | CC1=C2[C@H]3OC(=O)C4(C[C@@H](c5ccc(F)c(Br)c5)N(c5ccccc5)O4)[C@@H]3CC[C@@]2(C)C=CC1=O (some centres undefined) | 0.8 | 0.7 | 100 | 100 | 2.7 | 4.3 | – | – | – | –
7 | CC1=C2[C@H]3OC(=O)C4(C[C@@H](c5cc(F)cc(F)c5)N(c5ccccc5)O4)[C@@H]3CC[C@@]2(C)C=CC1=O (some centres undefined) | 1.4 | 3.9 | 14 | 100 | 0.8 | 28 | – | – | – | –
8 | O=c1[nH]cc(F)c(=O)[nH]1 [FLUOROURACIL] | 2.2 | – | 4.9 | 4.5 | 1 | – | – | – | – | –
9 | CC1=C2[C@H]3OC(=O)C4(CC(c5ccc(Br)c(F)c5)=NO4)[C@@H]3CC[C@@]2(C)C=CC1=O (some centres undefined) | 2 | 0.9 | 3.1 | 33 | 0.6 | 15 | – | – | – | –
10 | CC[C@@]1(O)C(=O)OCc2c1cc1n(c2=O)Cc2cc3ccccc3nc2-1 [CAMPTOTHECIN] | – | – | – | – | – | – | 4.76 | 4.94 | 30.17 | 60.44
11 | CC1=C2[C@H]3OC(=O)C4(CC(c5cc(Cl)ccc5Cl)=NO4)[C@@H]3CC[C@@]2(C)C=CC1=O (some centres undefined) | 100 | 39 | 100 | 100 | 100 | 61 | – | – | – | –
12 | CC1=C2[C@H]3OC(=O)C4(CC(c5c(Cl)cccc5Cl)=NO4)[C@@H]3CC[C@@]2(C)C=CC1=O (some centres undefined) | 100 | 27 | 100 | 15 | 100 | 10 | – | – | – | –
13 | COc1ccc(C2=NOC3(C2)C(=O)O[C@@H]2C4=C(C)C(=O)C=C[C@]4(C)CC[C@H]23)cc1 (some centres undefined) | 100 | 0.02 | 0.2 | 100 | 7.9 | 52 | – | – | – | –
14 | COc1cccc2c1C(=O)c1c(O)c3c(c(O)c1C2=O)C[C@@](O)(C(=O)CO)C[C@@H]3O[C@H]1C[C@H](N)[C@H](O)[C@H](C)O1 [DOXORUBICIN] | 6 | 0.5 | – | – | – | – | – | – | – | –
15 | CC1=C2[C@H]3OC(=O)C4(CC(c5ccc(O)cc5)=NO4)[C@@H]3CC[C@@]2(C)C=CC1=O (some centres undefined) | 55 | 100 | 3.8 | 40 | 100 | 8.2 | – | – | – | –
16 | CC1=C2[C@H]3OC(=O)C4(C[C@H](c5cc(F)cc(F)c5)N(c5ccccc5)O4)[C@@H]3CC[C@@]2(C)C=CC1=O (some centres undefined) | 0.7 | 0.09 | 100 | 100 | 25 | 0.09 | – | – | – | –
17 | CC1=C2[C@H]3OC(=O)C4(CC(c5ccc(F)cc5)=NO4)[C@@H]3CC[C@@]2(C)C=CC1=O (some centres undefined) | 100 | 100 | 61 | 100 | 100 | 100 | – | – | – | –
